For one series, the system named is Plasmodium falciparum. The series is described as follows: Antimalarial activity against chloroquine-resistant Plasmodium falciparum Dd2 assessed as parasite growth inhibition after 72 hrs by SYBR Green 1 assay. The format is functional. The following applies: Dd2, 72 h. The method, boiled down: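 Viability was read by SYBR Green I DNA quantitation and normalized to DMSO-treated untreated controls. IC50 came from nonlinear regression, averaging at least three independent experiments run in triplicate, with standard deviations.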

A further series relates to WI-38. The experiment in a line: Cytotoxicity against human WI38 cells after 24 hrs by resazurin assay. The conditions noted are these: WI-38, 24 h. In general terms: The colour change of resazurin is a common sign of viable cells or microbes.
The nature of series [1]: Selectivity index, ratio of IC50 for human WI38 cells to IC50 for chloroquine-resistant Plasmodium falciparum Dd2. The conditions noted are these: read-out: Ratio IC50. Type of series: toxicity.

Usually IC50 stands for the concentration needed to halve the response being measured.

As to `C/C=C(\C)C(=O)OC[C@]1(O)[C@H]2C[C@H]2[C@]2(C)[C@@H]3CC4=C5[C@H](/C(=C(/C)C(=O)OC)C(=O)[C@H](O)[C@@]5(C)[C@@H]5C[C@H]45)[C@@]34OC(=O)C(COC(C)=O)=C4C[C@@H]12`, the figures for the IC50 in the series with Plasmodium falciparum and with WI-38 were 13 nM and 160 nM, respectively. Moreover, the selectivity ratio in series [1] is 12. The matching figures for `COC(=O)CCC(=O)OCC1=C2C[C@H]3[C@](O)(COC(=O)/C=C(\C)C=O)[C@H]4C[C@H]4[C@]3(C)[C@@H]3CC4=C5[C@H](/C(=C(\C)C(=O)OC)C(=O)[C@H](O)[C@@]5(C)[C@@H]5C[C@H]45)[C@]23OC1=O`: 5.2 nM, 8840 nM and 1700. The matching figures for `COC(=O)CCC(=O)OCC1=C2C[C@H]3[C@](O)(COC(=O)/C=C(\C)CO)[C@H]4C[C@H]4[C@]3(C)[C@@H]3CC4=C5[C@H](/C(=C(\C)C(=O)OC)C(=O)[C@H](O)[C@@]5(C)[C@@H]5C[C@H]45)[C@]23OC1=O`: 1.1 nM, 5390 nM and 4900. Take `COC(=O)CCC(=O)OCC1=C2C[C@H]3[C@](O)(COC(=O)/C=C(\C)CO)[C@H]4C[C@H]4[C@]3(C)[C@@H]3C=C4C5=C(C6=C(C)C(=O)O[C@]6(O)[C@H](O)[C@@]5(C)[C@@H]5C[C@H]45)[C@]23OC1=O`: the 50% inhibitory concentration (IC50) with Plasmodium falciparum turned out to be 198 nM. On to `COC(=O)/C(C)=C1\C(=O)[C@H](O)[C@]2(C)C3=C(C[C@@H]4[C@]5(OC(=O)C(CO)=C5C[C@H]5[C@](O)(CO)[C@H]6C[C@H]6[C@]45C)[C@H]31)[C@H]1C[C@H]12`, for which the half-maximal inhibitory concentration (IC50) in the series on Plasmodium falciparum is 4600 nM. Consider `C/C=C(\C)C(=O)OC[C@]1(O)[C@H]2CC3=C(CO)C(=O)O[C@@]34[C@@H]3C5=C(C[C@H]4[C@@]2(C)[C@@H]2C[C@@H]21)[C@H]1C[C@H]1[C@]5(C)[C@@H](O)C(=O)/C3=C(\C)C(=O)OC`, for which the IC50 in the series with Plasmodium falciparum stood at 21 nM; with WI-38, 770 nM. In addition, the selectivity ratio in series [1] was 37. As to `COC(=O)/C(C)=C1\C(=O)[C@H](O)[C@]2(C)C3=C1[C@]14OC(=O)C(C)=C1C[C@H]1[C@](O)(CO)[C@H]5C[C@H]5[C@]1(C)[C@@H]4C[C@]3(OO)[C@H]1C[C@H]12`, the IC50 in the series with Plasmodium falciparum was 5300 nM.

Regarding `C=C1C(=O)O[C@]23C4=C5C(=O)[C@H](O)[C@]6(C)C4=C(C[C@H]2[C@]2(C)C(C[C@]13[C@]5(C)C(=O)OC)[C@](O)(COC(=O)/C(C)=C/C)[C@H]1C[C@H]12)[C@H]1C[C@H]16` (stereo partly drawn), the IC50 in the series with Plasmodium falciparum came out at 4700 nM. For the molecule `COC(=O)CCC(=O)OCC1=C2C[C@H]3[C@](O)(COC(=O)/C=C(\C)CO)[C@H]4C[C@H]4[C@]3(C)[C@@H]3C[C@@]4(OO)C5=C(/C(=C(\C)C(=O)OC)C(=O)[C@H](O)[C@@]5(C)[C@@H]5C[C@@H]54)[C@]23OC1=O`, the IC50 was 43 nM in the series on Plasmodium falciparum and greater than 100000 nM in the series with WI-38. Regarding `COC(=O)/C(C)=C1\C(=O)[C@H](O)[C@]2(C)C3=C(C[C@@H]4[C@]5(OC(=O)C(C)=C5C[C@H]5[C@](O)(COC(=O)/C=C(\C)CO)[C@H]6C[C@H]6[C@]45C)[C@H]31)[C@H]1C[C@H]12`, the figures for the IC50 with Plasmodium falciparum and with WI-38 were 96 nM and 4450 nM, respectively. In series [1], the selectivity ratio turned out to be 46.

As for `COC(=O)CCC(=O)OCC1=C2C[C@H]3[C@](O)(COC(=O)/C=C(\C)CO)[C@H]4C[C@H]4[C@]3(C)[C@@H]3C[C@@]4(OO)C5=C(C6=C(C)C(=O)O[C@]6(O)[C@H](O)[C@@]5(C)[C@@H]5C[C@@H]54)[C@]23OC1=O`, in the series on Plasmodium falciparum, the half-maximal inhibitory concentration (IC50) worked out at 94 nM. As to `COC(=O)/C(C)=C1\C(=O)[C@H](O)[C@]2(C)C3=C(C[C@@H]4[C@]5(OC(=O)C(COC(=O)C[C@H](O)C(=O)OC)=C5C[C@H]5[C@](O)(COC(=O)/C(C)=C/CO)[C@H]6C[C@H]6[C@]45C)[C@H]31)[C@H]1C[C@H]12`, the IC50 in the series with Plasmodium falciparum was 7.2 nM; in the series with WI-38, 4040 nM. In series [1], the selectivity ratio came to 561.

As to `COC(=O)/C(C)=C1\C(=O)[C@H](O)[C@]2(C)C3=C(C[C@@H]4[C@]5(OC(=O)C(CO)=C5C[C@H]5[C@](O)(COC(C)=O)[C@H]6C[C@H]6[C@]45C)[C@H]31)[C@H]1C[C@H]12`, the half-inhibitory concentration (IC50) with Plasmodium falciparum came out at 100 nM; in the series on WI-38, 10000 nM. The selectivity ratio in series [1] worked out at 100. Taken in the same sequence, the figures for `COC(=O)CCC(=O)OC/C(C)=C/C(=O)OC[C@]1(O)[C@H]2C[C@H]2[C@]2(C)[C@@H]3CC4=C5[C@H](/C(=C(\C)C(=O)OC)C(=O)[C@H](O)[C@@]5(C)[C@@H]5C[C@H]45)[C@@]34OC(=O)C(CO)=C4C[C@@H]12` were 19 nM, 3090 nM and 163.

For `COC(=O)/C(C)=C1\C(=O)[C@H](O)[C@]2(C)C3=C(C[C@@H]4[C@]5(OC(=O)C(CO)=C5C[C@H]5[C@](O)(COC(=O)/C=C(\C)CO)[C@H]6C[C@H]6[C@]45C)[C@H]31)[C@H]1C[C@H]12`, the IC50 with Plasmodium falciparum came out at 111 nM. Turning to `COC(=O)/C(C)=C1/C(=O)[C@H](O)[C@]2(C)C3=C(C[C@@H]4[C@]5(OC(=O)C6=C5C[C@H]5[C@](O)(COC(=O)/C=C(\C)COC(=O)CCC(=O)OC6)[C@H]6C[C@H]6[C@]45C)[C@H]31)[C@H]1C[C@H]12`, the IC50 in the series on Plasmodium falciparum is 46 nM; with WI-38, 1240 nM. Moreover, the selectivity ratio in series [1] was determined as 27.

For the molecule `C=C1C(=O)O[C@]23C4=C5C(=O)[C@H](O)[C@]6(C)C4=C(C[C@H]2[C@]2(C)C(C[C@]13[C@]5(C)C(=O)OC)[C@](O)(COC(=O)/C(C)=C/COC(=O)CCC(=O)OC)[C@H]1C[C@H]12)[C@H]1C[C@H]16` (stereo partly drawn), the half-maximal inhibitory concentration (IC50) in the series with Plasmodium falciparum stood at 99 nM; in the series on WI-38, 15500 nM. Also, in series [1], the selectivity ratio is 157. The matching figures for `COC(=O)/C(C)=C1\C(=O)[C@H](O)[C@]2(C)C3=C(C[C@@H]4[C@]5(OC(=O)C6=C5C[C@H]5[C@](O)(COC(=O)/C(C)=C/COC(=O)[C@@H](O)CC(=O)OC6)[C@H]6C[C@H]6[C@]45C)[C@H]31)[C@H]1C[C@H]12`: 13 nM, 1740 nM and 134. Turning to `COC(=O)CCC(=O)OC/C(C)=C/C(=O)OC[C@]1(O)[C@H]2C[C@H]2[C@]2(C)[C@@H]3C[C@@]4(OO)C5=C(/C(=C(\C)C(=O)OC)C(=O)[C@H](O)[C@@]5(C)[C@@H]5C[C@@H]54)[C@@]34OC(=O)C(CO)=C4C[C@@H]12`, the half-maximal inhibitory concentration (IC50) in the series with Plasmodium falciparum was determined as 30 nM; in the series with WI-38, 530 nM. For the same molecule, the selectivity ratio in series [1] worked out at 18. Regarding `CC1=C2[C@H]3[C@@H]4C(=C[C@@H]5[C@]36OC(=O)C(CO)=C6C[C@H]3[C@](O)(COC(=O)/C=C(\C)CO)[C@H]6C[C@H]6[C@]53C)[C@H]3C[C@H]3[C@]4(C)[C@@H](O)[C@@]2(O)OC1=O`, the 50% inhibitory concentration (IC50) in the series with Plasmodium falciparum amounted to 9900 nM. Same read-out and setting: to `COC(=O)/C(C)=C1\C(=O)[C@H](O)[C@]2(C)C3=C(C[C@@H]4[C@]5(OC(=O)C(COC(C)=O)=C5C[C@H]5[C@](O)(COC(=O)C=C(C)C)[C@H]6C[C@H]6[C@]45C)[C@H]31)[C@H]1C[C@H]12` belongs 860 nM. Same read-out and setting: as for `C[C@@H]1CC[C@H]2[C@@H](C)C(=O)O[C@@H]3O[C@@]4(C)CC[C@@H]1[C@]32OO4` [ARTEMISININ], the figure is 4 nM; as for `CC1=C2C3=C4[C@](C)([C@@H]5C[C@@H]5[C@@]4(O)C[C@@H]4[C@]35OC(=O)C3=C5C[C@H]5[C@](O)(COC(=O)/C(C)=C/COC(=O)CCC(=O)OC3)[C@H]3C[C@H]3[C@]45C)[C@@H](O)[C@@]2(O)OC1=O` [CHLORAMULTILIDE C], greater than 25000 nM. Same read-out and setting: as for `C/C=C(\C)C(=O)OC[C@]1(O)[C@H]2C[C@H]2[C@]2(C)[C@@H]3C[C@@]4(O)C5=C(C6=C(C)C(=O)O[C@]6(O)[C@H](O)[C@@]5(C)[C@@H]5C[C@@H]54)[C@@]34OC(=O)C(CO)=C4C[C@@H]12` [CHLORAMULTILIDE D], the figure is greater than 25000 nM; as for `C/C=C(\C)C(=O)OC[C@]1(O)[C@H]2C[C@H]2[C@]2(C)[C@@H]3CC4=C5[C@H](/C(=C(\C)C(=O)OC)C(=O)[C@H](O)[C@@]5(C)[C@@H]5C[C@H]45)[C@@]34OC(=O)C(C)=C4C[C@@H]12` [SARCANDROLIDE A], 320 nM; as for `COC(=O)/C(C)=C1\C(=O)[C@H](O)[C@]2(C)C3=C(C[C@@H]4[C@]5(OC(=O)C(CO)=C5C[C@H]5[C@](O)(COC(=O)/C(C)=C/CO)[C@H]6C[C@H]6[C@]45C)[C@H]31)[C@H]1C[C@H]12` [SARCANDROLIDE B], 265 nM. For `C/C=C(\C)C(=O)OC[C@]1(O)[C@H]2C[C@H]2[C@]2(C)[C@@H]3C[C@@]4(O)C5=C(C6=C(C)C(=O)O[C@]6(O)[C@H](O)[C@@]5(C)[C@@H]5C[C@@H]54)[C@@]34OC(=O)C(COC(C)=O)=C4C[C@@H]12` [SARCANDROLIDE D], the IC50 with Plasmodium falciparum was greater than 25000 nM. Turning to `C/C=C(\C)C(=O)OC[C@]1(O)[C@H]2C[C@H]2[C@]2(C)[C@@H]3C[C@@]4(O)C5=C(/C(=C(\C)C(=O)OC)C(=O)[C@H](O)[C@@]5(C)[C@@H]5C[C@@H]54)[C@@]34OC(=O)C(COC(C)=O)=C4C[C@@H]12` [SARCANDROLIDE E], the IC50 in the series with Plasmodium falciparum was greater than 25000 nM.

(Values after ChEMBL document CHEMBL4004786, “Nanomolar Antimalarial Agents against Chloroquine-Resistant Plasmodium falciparum from Medicinal Plants and Their Structure-Activity Relationships” (J Nat Prod, 2017).)
